pIC50: −log10 of the molar value. Active and inactive are the calls of the source. The calls are words filed in the database; no cut-off is given here.
Experiments:
P2X purinoceptor 7 [1] = biological target: T1, P2X purinoceptor 7 (Homo sapiens, UniProt Q99572); assay: Antagonist activity at P2X7 receptor in LPS/IFN-gamma-differentiated human THP1 cells assessed as inhibition of BzATP-induced IL-1beta release preincubated for 30 mins followed by BzATP induction measured after 30 mins by ELISA; type: cell-based, THP-1
T1 sequence (Q99572 whole entry): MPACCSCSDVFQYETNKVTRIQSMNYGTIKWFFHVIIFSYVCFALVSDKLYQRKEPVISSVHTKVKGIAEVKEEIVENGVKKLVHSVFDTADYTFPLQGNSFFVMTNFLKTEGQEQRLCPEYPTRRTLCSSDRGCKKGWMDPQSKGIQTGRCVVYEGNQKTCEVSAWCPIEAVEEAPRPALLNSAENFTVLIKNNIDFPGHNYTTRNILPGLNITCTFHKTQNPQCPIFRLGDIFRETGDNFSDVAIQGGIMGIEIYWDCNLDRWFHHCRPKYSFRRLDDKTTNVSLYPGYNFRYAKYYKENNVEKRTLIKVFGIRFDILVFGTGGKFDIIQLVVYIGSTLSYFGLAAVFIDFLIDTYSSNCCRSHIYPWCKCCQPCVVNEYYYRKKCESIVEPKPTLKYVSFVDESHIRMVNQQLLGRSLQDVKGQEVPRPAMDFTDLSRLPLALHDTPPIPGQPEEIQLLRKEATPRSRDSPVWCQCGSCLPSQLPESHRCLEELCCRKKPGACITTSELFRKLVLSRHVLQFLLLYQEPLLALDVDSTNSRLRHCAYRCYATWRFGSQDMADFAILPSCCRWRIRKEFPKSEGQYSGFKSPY
How it was run: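 Human THP-1 monocytes, LPS-primed, stimulated with BzATP; IL-1β release measured by ELISA. Active compounds were screened at 1 µM, and full concentration-response curves were run to obtain IC50.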

P2X purinoceptor 7 [2] = biological target: T1, P2X purinoceptor 7; assay: Antagonist activity at recombinant human P2X7 receptor expressed in HEK293 cells assessed as inhibition of BzATP-induced intracellular ethidium bromide uptake after 2 hrs by fluorescence assay; type: cell-based
How it was run: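 Human HEK293 cells stably expressing recombinant human P2X7; ethidium accumulation stimulated by BzATP was measured.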

[3] = biological target: T2, P2X purinoceptor 7 (Homo sapiens) (UniProt Q99572); assay: Antagonist activity at P2X7 receptor in LPS/IFN-gamma-differentiated human THP1 cells assessed as inhibition of BzATP-induced IL-1beta release at 1 uM preincubated for 30 mins followed by BzATP induction measured after 30 mins by ELISA relative to control; type: cell-based; conditions: THP-1
T2 sequence (whole entry): T1 sequence (Q99572 whole entry)
How it was run: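 LPS-primed THP-1 human monocytes were stimulated with BzATP, and IL-1β release was measured by ELISA. Test compound was given at a single concentration of 1 µM, and results are expressed as percent inhibition of BzATP-induced IL-1β release.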

[4] = biological target: T2, P2X purinoceptor 7 (Homo sapiens); assay: Antagonist activity at recombinant human P2X7 receptor expressed in HEK293 cells assessed as inhibition of BzATP-induced intracellular ethidium bromide uptake at 10 uM after 2 hrs by fluorescence assay; type: cell-based

Row | SMILES | pIC50 (P2X purinoceptor 7 [1]) | pIC50 (P2X purinoceptor 7 [2]) | inhibition [3] | inhibition [4]
1 | CN([C@@H](Cc1ccc(OS(=O)(=O)c2cccc3cnccc23)cc1)C(=O)N1CCN(c2ccccc2)CC1)S(=O)(=O)c1cccc2cnccc12 | 6.84 |  |  | 
2 | O=C1N[C@@H](Cc2ccc(OS(=O)(=O)c3cccc4cnccc34)cc2)C(=O)N1Cc1cccc2cnccc12 |  | 4.91 | 52% | 
3 | CC(C)(C)OC(=O)N1CCC(CN2C(=O)N[C@@H](Cc3ccc(OS(=O)(=O)c4cccc5cnccc45)cc3)C2=O)CC1 |  | 5.11 | 45% | 
4 | O=C1NC(=O)[C@H](Cc2ccc(OS(=O)(=O)c3cccc4cnccc34)cc2)N1 |  |  |  | inactive
5 | CC(C)(C)C(=O)N1CCC(N2C(=O)NC(=O)C2Cc2ccc(OS(=O)(=O)c3cccc4cnccc34)cc2)CC1 (racemic) |  | 5.25 | 49% | 
6 | CC(C)(C)OC(=O)N1CCC(CCN2C(=O)NC(=O)C2Cc2ccc(OS(=O)(=O)c3cccc4cnccc34)cc2)CC1 (racemic) |  | 6.00 | 54% | 
7 | O=C1NC(=O)N(CCC2CCN(Cc3ccccc3)CC2)C1Cc1ccc(OS(=O)(=O)c2cccc3cnccc23)cc1 (racemic) |  | 5.24 |  | 
8 | O=C1NC(=O)N(CCC2CCN(C(=O)c3ccccc3)CC2)C1Cc1ccc(OS(=O)(=O)c2cccc3cnccc23)cc1 (racemic) |  | 5.30 | 33% | 
9 | CCC(=O)N1CCC(N2C(=O)NC(=O)C2Cc2ccc(OS(=O)(=O)c3cccc4cnccc34)cc2)CC1 (racemic) |  | 4.93 | 48% | 
10 | CC(C)C(=O)N1CCC(N2C(=O)NC(=O)C2Cc2ccc(OS(=O)(=O)c3cccc4cnccc34)cc2)CC1 (racemic) |  | 5.14 | 33% | 
11 | CCCC(=O)N1CCC(N2C(=O)NC(=O)C2Cc2ccc(OS(=O)(=O)c3cccc4cnccc34)cc2)CC1 (racemic) |  | 5.06 | 37% | 
12 | CC(C)CC(=O)N1CCC(N2C(=O)NC(=O)C2Cc2ccc(OS(=O)(=O)c3cccc4cnccc34)cc2)CC1 (racemic) |  | 5.31 | 45% | 
13 | O=C1NC(=O)N(C2CCN(C(=O)C3CCCCC3)CC2)C1Cc1ccc(OS(=O)(=O)c2cccc3cnccc23)cc1 (racemic) | 7.10 | 6.88 |  | 
14 | O=C1NC(=O)N(C2CCN(C(=O)C34CC5CC(CC(C5)C3)C4)CC2)C1Cc1ccc(OS(=O)(=O)c2cccc3cnccc23)cc1 (racemic) | 7.85 | 7.64 |  | 
15 | CC(C)(C)OC(=O)N1CCC(CN2C(=O)C(Cc3ccc(OS(=O)(=O)c4cccc5cnccc45)cc3)N(Cc3cccc4cnccc34)C2=O)CC1 (racemic) |  | 4.92 | 50% | 
16 | O=C1C(Cc2ccc(OS(=O)(=O)c3cccc4cnccc34)cc2)N(CC2CCN(Cc3ccccc3)CC2)C(=O)N1Cc1cccc2cnccc12 (racemic) |  | 5.05 | 42% | 
17 | CC(C)(C)OC(=O)N1CCC(CN2C(=O)N(Cc3cccc4cnccc34)C(=O)C2Cc2ccc(OS(=O)(=O)c3cccc4cnccc34)cc2)CC1 (racemic) |  | 5.71 | 44% | 
18 | O=C1NC(=O)N(Cc2cccc3cnccc23)C1Cc1ccc(OS(=O)(=O)c2cccc3cnccc23)cc1 (racemic) |  | 5.42 | 38% | 
19 | O=C1NC(=O)N(CC2CCN(Cc3ccccc3)CC2)C1Cc1ccc(OS(=O)(=O)c2cccc3cnccc23)cc1 (racemic) |  | 5.74 | 52% | 
20 | CC(C)(C)OC(=O)N1CCC(CN2C(=O)NC(=O)C2Cc2ccc(OS(=O)(=O)c3cccc4cnccc34)cc2)CC1 (racemic) |  | 6.05 | 60% | 
21 | CC(C)(C)OC(=O)N1CCC(N2C(=O)NC(=O)C2Cc2ccc(OS(=O)(=O)c3cccc4cnccc34)cc2)CC1 (racemic) |  | 6.45 | 59% | 
22 | O=C1NC(=O)N(C2CCN(Cc3ccccc3)CC2)C1Cc1ccc(OS(=O)(=O)c2cccc3cnccc23)cc1 (racemic) |  | 5.79 |  | 
23 | O=C1NC(=O)N(C2CCN(C(=O)c3ccccc3)CC2)C1Cc1ccc(OS(=O)(=O)c2cccc3cnccc23)cc1 (racemic) |  | 6.24 | 60% | 
24 | O=C1NC(=O)N(CC2CCN(C(=O)c3ccccc3)CC2)C1Cc1ccc(OS(=O)(=O)c2cccc3cnccc23)cc1 (racemic) |  | 6.10 | 59% | 

Row | SMILES | pIC50 (P2X purinoceptor 7 [1]) | pIC50 (P2X purinoceptor 7 [2]) | inhibition [3] | inhibition [4]
25 | O=C1NC(=O)N(C2CCN(CC34CC5CC(CC(C5)C3)C4)CC2)C1Cc1ccc(OS(=O)(=O)c2cccc3cnccc23)cc1 (racemic) |  | 5.64 | 49% | 
26 | O=C1NC(=O)N(C2CCN(C(=O)CC34CC5CC(CC(C5)C3)C4)CC2)C1Cc1ccc(OS(=O)(=O)c2cccc3cnccc23)cc1 (racemic) | 7.82 | 7.08 | > 95% | 
27 | O=C1NC(=O)N(C2CCN(C(=O)C34CC5CC(CC(Br)(C5)C3)C4)CC2)C1Cc1ccc(OS(=O)(=O)c2cccc3cnccc23)cc1 (racemic) | 7.57 | 7.52 | > 95% | 
28 | CC12CC3CC(C)(C1)CC(C(=O)N1CCC(N4C(=O)NC(=O)C4Cc4ccc(OS(=O)(=O)c5cccc6cnccc56)cc4)CC1)(C3)C2 (racemic) | 7.09 | 7.00 |  | 
29 | O=C1NC(=O)N(C2CCN(C(=O)C34CC5CC(CC3C5)C4)CC2)C1Cc1ccc(OS(=O)(=O)c2cccc3cnccc23)cc1 (racemic) | 7.31 | 7.16 | > 95% | 
30 | O=C1NC(=O)N(C2CCN(C(=O)CC3CC4CCC3C4)CC2)C1Cc1ccc(OS(=O)(=O)c2cccc3cnccc23)cc1 (racemic) | 7.54 | 6.96 | > 95% | 
31 | COc1ccc(C(=O)N2CCC(N3C(=O)NC(=O)C3Cc3ccc(OS(=O)(=O)c4cccc5cnccc45)cc3)CC2)cc1OC (racemic) |  | 5.42 | 52% | 
32 | O=C1NC(=O)N(C2CCN(C(=O)c3ccccc3Cl)CC2)C1Cc1ccc(OS(=O)(=O)c2cccc3cnccc23)cc1 (racemic) |  | 6.18 | 68% | 
33 | O=C1NC(=O)N(C2CCN(C(=O)c3cccc(Cl)c3)CC2)C1Cc1ccc(OS(=O)(=O)c2cccc3cnccc23)cc1 (racemic) | 6.50 | 6.66 |  | 
34 | O=C1NC(=O)N(C2CCN(C(=O)c3ccc(Cl)cc3)CC2)C1Cc1ccc(OS(=O)(=O)c2cccc3cnccc23)cc1 (racemic) | 6.72 | 6.88 |  | 
35 | O=C1NC(=O)N(C2CCN(C(=O)c3ccc(F)cc3)CC2)C1Cc1ccc(OS(=O)(=O)c2cccc3cnccc23)cc1 (racemic) |  | 6.04 |  | 
36 | O=C1NC(=O)N(C2CCN(C(=O)c3ccc(F)c(F)c3)CC2)C1Cc1ccc(OS(=O)(=O)c2cccc3cnccc23)cc1 (racemic) | 7.09 | 6.66 |  | 
37 | O=C1NC(=O)N(C2CCN(C(=O)c3ccc(Cl)c(Cl)c3)CC2)C1Cc1ccc(OS(=O)(=O)c2cccc3cnccc23)cc1 (racemic) | 7.14 | 7.14 |  | 
38 | O=C1NC(=O)N(C2CCN(C(=O)c3ccc(Cl)cc3F)CC2)C1Cc1ccc(OS(=O)(=O)c2cccc3cnccc23)cc1 (racemic) | 6.60 | 6.37 |  | 
39 | CN1C(=O)C(Cc2ccc(OS(=O)(=O)c3cccc4cnccc34)cc2)N(C2CCN(C(=O)c3ccc(Cl)c(C(F)(F)F)c3)CC2)C1=O (racemic) |  | 6.27 |  | 
40 | CCN1C(=O)C(Cc2ccc(OS(=O)(=O)c3cccc4cnccc34)cc2)N(C2CCN(C(=O)c3ccc(Cl)c(C(F)(F)F)c3)CC2)C1=O (racemic) |  | 6.07 |  | 
41 | CCCN1C(=O)C(Cc2ccc(OS(=O)(=O)c3cccc4cnccc34)cc2)N(C2CCN(C(=O)c3ccc(Cl)c(C(F)(F)F)c3)CC2)C1=O (racemic) |  | 5.78 |  | 
42 | CC(C)N1C(=O)C(Cc2ccc(OS(=O)(=O)c3cccc4cnccc34)cc2)N(C2CCN(C(=O)c3ccc(Cl)c(C(F)(F)F)c3)CC2)C1=O (racemic) |  | 5.49 |  | 
43 | O=C1NC(=O)N(C2CCN(C(=O)C34CC5CC(CC(C5)C3)C4)CC2)C1c1ccc(OS(=O)(=O)c2cccc3cnccc23)cc1 (racemic) |  |  |  | 48%
44 | O=C1NC(=O)N(C2CCNCC2)C1Cc1ccc(OS(=O)(=O)c2cccc3cnccc23)cc1 (racemic) |  |  |  | inactive
45 | O=C1NC(=O)N(CC2CCNCC2)C1Cc1ccc(OS(=O)(=O)c2cccc3cnccc23)cc1 (racemic) |  |  |  | inactive
46 | O=C1NC(=O)N(C2CCN(C(=O)c3ccc(Cl)c(C(F)(F)F)c3)CC2)C1Cc1ccc(OS(=O)(=O)c2cccc3cnccc23)cc1 (single isomer, unassigned; (-)) | 8.05 | 7.27 |  | 
47 | O=C1NC(=O)N(C2CCN(C(=O)c3ccc(Cl)c(C(F)(F)F)c3)CC2)C1Cc1ccc(OS(=O)(=O)c2cccc3cnccc23)cc1 (stereo in doubt; (+)-21w) | 7.01 | 6.77 |  | 

Source: ChEMBL document CHEMBL3414458, “Discovery of novel 2,5-dioxoimidazolidine-based P2X(7) receptor antagonists as constrained analogues of KN62” (J Med Chem, 2015)
